Data reported in ChEMBL document CHEMBL4043282, “Discovery of the First Potent, Selective, and Orally Bioavailable Signal Peptide Peptidase-Like 2a (SPPL2a) Inhibitor Displaying Pronounced Immunomodulatory Effects In Vivo” (J Med Chem, 2018).
Calls of active or inactive are those of the source. The calls are words filed in the database; no cut-off is given here.

Tests used:
[1] = Total plasma concentration in mouse at 30 mg/kg administered via oral gavage measured after 16 hrs post dose by LC/MS/MS analysis; format: ADME, organism-based
Method in brief: (§1)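 Mice dosed by oral gavage in 0.5% MC:0.5% Tween or PEG:D5W 3:1. 50 μL blood taken retro-orbitally into LiHep tubes; in chronically dosed animals the trough sample came before the morning dose. Kept on ice, plasma separated by centrifugation at 2823g, 5 min, stored at −20 °C until analysis.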

[2] = system: Rattus norvegicus; test: Dose normalized Cmax in Wistar rat at 10 mg/kg, po bid measured up to 1 hr by LC/MS/MS analysis; format: ADME, organism-based, Wister; conditions: in vivo
[3] = system: Plasma; test: Cmin in mouse plasma at 10 mg/kg, po bid administered at 8 and 16 hrs dosing interval between first and second dose respectively for 11 days measured predose on day 12 by LC/MS/MS analysis; format: ADME, organism-based; conditions: in vivo, read-out: Cmin
Method in brief: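 Mice gavaged bid in 0.5% MC:0.5% Tween or PEG:D5W 3:1; trough sample taken before the morning dose; 50 μL retro-orbital blood into LiHep tubes, kept on ice, plasma separated at 2823g for 5 min, stored at −20 °C until analysis.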

[4] = Clearance in Wistar rat at 3 mg/kg, iv by LC/MS/MS analysis; format: ADME, organism-based; conditions: in vivo
[5] = system: Rattus norvegicus; test: Dose normalized AUC in Wistar rat at 10 mg/kg, po bid by LC/MS/MS analysis; format: ADME, organism-based; conditions: in vivo
[6] = target: T1, Signal peptide peptidase-like 2A (Mus musculus, UniProt Q9JJF9); test: Inhibition of mouse SPPL2a expressed in human U2OS cells using EGFP-labeled TNFalpha (1 to 77 residues) NLS as substrate after 24 hrs by Hoechst staining based high content imaging assay; format: cell-based
T1 sequence (Q9JJF9 whole entry): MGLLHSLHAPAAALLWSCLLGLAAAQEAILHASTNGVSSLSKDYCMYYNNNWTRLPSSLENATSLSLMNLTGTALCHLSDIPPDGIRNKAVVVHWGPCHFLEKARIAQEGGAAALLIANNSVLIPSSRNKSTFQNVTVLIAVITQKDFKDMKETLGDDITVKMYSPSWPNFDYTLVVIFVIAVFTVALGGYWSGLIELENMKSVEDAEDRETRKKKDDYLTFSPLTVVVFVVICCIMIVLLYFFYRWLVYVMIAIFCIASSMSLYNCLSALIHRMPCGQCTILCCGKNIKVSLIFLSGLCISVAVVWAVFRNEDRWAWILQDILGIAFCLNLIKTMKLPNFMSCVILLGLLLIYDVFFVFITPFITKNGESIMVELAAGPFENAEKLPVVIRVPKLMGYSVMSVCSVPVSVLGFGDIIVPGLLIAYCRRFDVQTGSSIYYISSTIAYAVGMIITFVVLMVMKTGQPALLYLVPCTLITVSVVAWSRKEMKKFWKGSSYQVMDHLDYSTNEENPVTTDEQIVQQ
Method in brief: (§2)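 Stable U-2 OS lines expressing human SPPL2a, SPPL2b or SPP constitutively (mouse SPPL2a line analogous, mouse TNFα(aa1-77)-NTF-EGFP-NLS) with doxycycline-inducible EGFP substrate. 3000 cells/well, 3−4 h, then 11-point inhibitor 100 μM to 1 nM, 0.9% DMSO, 5 μg/mL doxycycline, 24 h 37 °C. PFA fixed, Hoechst nuclei; nuclear minus cytoplasmic EGFP intensity; inhibition vs 0.5 μM reference and DMSO; IC50 by nonlinear regression.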

[7] = Total concentration in Lewis rat blood at 30 mg/kg, po bid after 24 hrs by LC/MS/MS analysis; format: ADME, organism-based; conditions: read-out: Drug uptake
[8] = target: T2, Signal peptide peptidase-like 2B (Homo sapiens, UniProt Q8TCT7); test: Inhibition of human SPPL2b expressed in human U2OS cells using EGFP-labeled TNFalpha (1 to 76 residues) NTF as substrate after 24 hrs by Hoechst staining based high content imaging assay; format: cell-based; method in brief: as §2
T2 sequence (Q8TCT7 whole entry): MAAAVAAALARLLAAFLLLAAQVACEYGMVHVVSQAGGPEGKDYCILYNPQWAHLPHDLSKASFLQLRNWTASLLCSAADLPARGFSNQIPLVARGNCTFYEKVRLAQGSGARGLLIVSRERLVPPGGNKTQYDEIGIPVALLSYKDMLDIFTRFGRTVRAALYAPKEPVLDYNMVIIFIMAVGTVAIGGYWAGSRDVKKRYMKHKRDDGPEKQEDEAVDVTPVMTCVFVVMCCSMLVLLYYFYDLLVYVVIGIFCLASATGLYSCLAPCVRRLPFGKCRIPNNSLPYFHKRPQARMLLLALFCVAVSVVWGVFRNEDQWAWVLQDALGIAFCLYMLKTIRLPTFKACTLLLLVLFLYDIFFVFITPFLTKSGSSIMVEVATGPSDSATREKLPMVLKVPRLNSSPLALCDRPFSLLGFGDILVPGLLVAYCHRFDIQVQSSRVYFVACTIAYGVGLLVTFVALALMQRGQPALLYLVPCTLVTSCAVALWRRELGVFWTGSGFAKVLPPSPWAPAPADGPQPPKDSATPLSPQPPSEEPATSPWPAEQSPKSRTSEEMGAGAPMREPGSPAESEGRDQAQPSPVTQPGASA

[9] = Total plasma concentration in mouse at 3 mg/kg administered via oral gavage measured after 16 hrs post dose by LC/MS/MS analysis; format: ADME, organism-based; method in brief: as §1
[10] = Drug uptake in mouse spleen at 30 mg/kg, po administered as single dose after 4 hrs by LC/MS/MS analysis; format: ADME, organism-based; conditions: read-out: Drug uptake
[11] = target: T3, Signal peptide peptidase-like 2A (Mus musculus) (UniProt Q9JJF9); test: Reversible inhibition of SPPL2a in mouse A20 cells assessed as increase in CD74/p8 accumulation at 2 uM preincubated for 16 hrs followed by compound wash out measured up to 2 hrs by Western blot method; format: cell-based
T3 sequence (whole entry): T1 sequence (Q9JJF9 whole entry)

[12] = system: Mus musculus; test: In vivo inhibition of mouse gamma-secretase assessed as effect on Hes1 mRNA level in jejunum up to 100 mg/kg, po administered as single dose by RT-PCR method; format: organism-based
Method in brief: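 Thymus and jejunum excised into RNALater, 4 °C overnight, washed, frozen at −80 °C; total RNA from 10 mg tissue by MagNA Pure LC; Hes1 measured by TaqMan real-time PCR; significance by two-tailed heteroscedastic Student's t-test.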

SMILES | concentration at 16 h [1] | Cmax/dose [2] | concentration [3] | clearance [4] | AUC/dose [5] | IC50 [6] | concentration at 24 h [7] | IC50 [8] | concentration at 16 h [9] | concentration at 4 h [10] | inhibition [11] | Activity [12]
Cc1ncc(F)cc1NC(=O)C[C@H](C(=O)N[C@@H]1C(=O)N2CC3(CC3)CN2C(=O)c2ccccc21)C1CC1 | 136 nM | 805 nM | 66 nM | 6 mL/min/kg | 8787 nM·h | 180 nM | 3560 nM | 430 nM | 0.8 nM |  |  | 
Cc1ccccc1NC(=O)C[C@@H](C)C(=O)N[C@@H]1C(=O)N2CCCN2Cc2ccccc21 |  |  |  |  |  |  |  |  |  | 434 nM | Active | Non-Toxic
